For 38 molecules, Activity and IC50 results are on record in ChEMBL document CHEMBL3351838, “Ligand-based pharmacophore modeling and virtual screening for the discovery of novel 17β-hydroxysteroid dehydrogenase 2 inhibitors” (J Med Chem, 2014).

Assay [1] addresses T1, 11-beta-hydroxysteroid dehydrogenase type 2 (Homo sapiens) (UniProt P80365).
T1 sequence (whole entry): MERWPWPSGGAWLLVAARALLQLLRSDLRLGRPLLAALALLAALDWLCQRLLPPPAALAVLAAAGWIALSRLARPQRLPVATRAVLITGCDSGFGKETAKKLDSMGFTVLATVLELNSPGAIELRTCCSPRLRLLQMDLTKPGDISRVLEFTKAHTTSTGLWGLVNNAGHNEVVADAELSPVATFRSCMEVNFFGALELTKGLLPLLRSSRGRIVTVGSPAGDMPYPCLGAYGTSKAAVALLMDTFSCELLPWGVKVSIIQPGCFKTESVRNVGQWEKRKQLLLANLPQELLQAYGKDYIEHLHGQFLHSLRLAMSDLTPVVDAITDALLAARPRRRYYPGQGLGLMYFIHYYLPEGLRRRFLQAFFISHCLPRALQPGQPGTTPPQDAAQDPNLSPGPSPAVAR
Kind of assay: Inhibition of 11beta-HSD2 (unknown origin) expressed in HEK293 cells lysate assessed as residual enzyme activity at 20 uM. The format is cell-free. Put shortly:
(§1)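 Lysates of stably transfected cells expressing 11β-HSD1 or 11β-HSD2, 10 min at 37 °C in TS2 buffer (pH 7.4) with inhibitor or 0.2% DMSO solvent. Reactions stopped after 10 min with excess unlabeled cortisone/cortisol. Steroids separated by TLC and quantified by scintillation counting. At least three independent measurements. Lines 2 and 3 report rest activity at 20 μM as % of control.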

Assay [2] has as its target T2, 17-beta-hydroxysteroid dehydrogenase type 2 (Homo sapiens, UniProt P37059).
T2 sequence (P37059 whole entry): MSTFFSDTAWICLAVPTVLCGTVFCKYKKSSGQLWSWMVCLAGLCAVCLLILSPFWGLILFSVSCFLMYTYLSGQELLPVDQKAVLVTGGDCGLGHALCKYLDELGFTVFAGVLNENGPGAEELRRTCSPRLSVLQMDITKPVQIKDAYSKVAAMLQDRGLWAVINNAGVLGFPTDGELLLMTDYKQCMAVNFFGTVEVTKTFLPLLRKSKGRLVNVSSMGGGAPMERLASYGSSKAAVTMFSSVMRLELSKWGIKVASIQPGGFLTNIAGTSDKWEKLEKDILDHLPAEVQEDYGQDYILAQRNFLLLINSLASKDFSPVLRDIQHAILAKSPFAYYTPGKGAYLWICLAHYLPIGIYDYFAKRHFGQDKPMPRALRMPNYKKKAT
Kind of assay: Inhibition of 17beta-HSD2 (unknown origin) expressed in HEK293 cells lysate. The format is cell-free. Put shortly:
(§2)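 Human 17β-HSD2 from lysates of calcium-phosphate-transfected HEK-293 cells (harvested 48 h). Incubated 10 min at 37 °C in TS2 buffer (pH 7.4) with inhibitor or 0.2% DMSO/chloroform. Substrate 190 nM unlabeled plus 10 nM radiolabeled estradiol with 500 μM NAD+. Stopped with excess estradiol/estrone. Radiolabeled steroids separated by TLC and counted; at least three independent measurements. Rest activity at 20 μM as % of control.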

For assay [3], the target named is T3, 11-beta-hydroxysteroid dehydrogenase 1 (Homo sapiens, UniProt P28845). The assay can be described thus: Inhibition of 11beta-HSD1 (unknown origin) expressed in HEK293 cells lysate. The format is cell-free. In short, it runs like this: as §1
Target sequence in this assay (P28845 whole entry): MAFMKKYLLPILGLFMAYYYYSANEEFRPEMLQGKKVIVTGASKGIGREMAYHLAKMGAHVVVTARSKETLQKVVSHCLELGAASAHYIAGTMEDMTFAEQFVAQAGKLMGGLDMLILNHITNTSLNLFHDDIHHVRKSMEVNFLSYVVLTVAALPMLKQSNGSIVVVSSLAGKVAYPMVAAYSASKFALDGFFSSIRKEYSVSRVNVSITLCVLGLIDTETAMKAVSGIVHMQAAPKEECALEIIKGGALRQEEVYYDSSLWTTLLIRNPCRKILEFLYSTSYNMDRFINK
In assay [4] the target is T4, 17-beta-hydroxysteroid dehydrogenase type 3 (Homo sapiens) (UniProt P37058).
T4 sequence (whole entry): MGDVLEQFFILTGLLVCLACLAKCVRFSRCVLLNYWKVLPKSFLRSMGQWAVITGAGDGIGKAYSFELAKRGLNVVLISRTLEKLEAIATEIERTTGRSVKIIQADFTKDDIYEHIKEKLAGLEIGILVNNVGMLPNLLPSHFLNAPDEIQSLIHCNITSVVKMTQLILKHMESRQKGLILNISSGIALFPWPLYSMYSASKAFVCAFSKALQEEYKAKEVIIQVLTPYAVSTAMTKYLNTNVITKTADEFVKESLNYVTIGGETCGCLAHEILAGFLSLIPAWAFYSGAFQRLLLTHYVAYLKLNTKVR
Kind of assay: Inhibition of 17beta-HSD3 (unknown origin) expressed in intact HEK293 cells assessed as residual enzyme activity at 20 uM. The format is cell-based. In short, it runs like this: (§3)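 HEK-293 cells transiently transfected with 17β-HSD3 by calcium phosphate were seeded at 15 000 cells/well and tested 24 h later in charcoal-treated DMEM. Inhibitor was preincubated 20 min at 37 °C. Substrate was 190 nM unlabeled plus 10 nM radiolabeled androstenedione for 30 min. Reactions stopped with excess androstenedione/testosterone. TLC separation and scintillation counting.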

Assay [5] concerns the target T5, 17-beta-hydroxysteroid dehydrogenase type 1 (Homo sapiens) (UniProt P14061).
T5 sequence (whole entry): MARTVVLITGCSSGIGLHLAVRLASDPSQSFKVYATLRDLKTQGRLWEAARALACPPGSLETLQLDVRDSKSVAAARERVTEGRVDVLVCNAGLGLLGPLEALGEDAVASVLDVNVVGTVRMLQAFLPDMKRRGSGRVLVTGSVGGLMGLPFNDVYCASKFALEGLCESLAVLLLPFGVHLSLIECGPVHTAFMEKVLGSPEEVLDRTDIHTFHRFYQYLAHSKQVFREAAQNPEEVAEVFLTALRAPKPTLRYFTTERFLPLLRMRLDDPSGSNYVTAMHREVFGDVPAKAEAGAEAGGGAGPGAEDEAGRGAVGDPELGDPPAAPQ
Kind of assay: Inhibition of 17beta-HSD1 (unknown origin) expressed in HEK293 cells lysate assessed as residual enzyme activity at 20 uM. The assay is classed as cell-free. In short, it runs like this: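 Lysate of HEK-293 cells transfected by calcium phosphate with human 17β-HSD1, harvested after 48 h. Incubated 10 min at 37 °C in TS2 buffer (pH 7.4) with inhibitor or 0.2% DMSO/chloroform. Substrate 190 nM unlabeled plus 10 nM radiolabeled estrone with 500 μM NADPH. Stopped with excess estradiol/estrone. TLC separation and scintillation counting; at least three independent measurements.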

Assay [6] has as its target T3, 11-beta-hydroxysteroid dehydrogenase 1. The assay can be described thus: Inhibition of 11beta-HSD1 (unknown origin) expressed in HEK293 cells lysate assessed as residual enzyme activity at 20 uM. The assay is classed as cell-free. In short, it runs like this: as §1
Target sequence in this assay (P28845 whole entry, looked up): as the sequence (P28845 whole entry) above
Assay [7] deals with T6, 17-beta-hydroxysteroid dehydrogenase type 2 (Homo sapiens) (UniProt P37059).
T6 sequence (whole entry): T2 sequence (P37059 whole entry)
Kind of assay: Inhibition of 17beta-HSD2 (unknown origin) expressed in HEK293 cells lysate assessed as residual enzyme activity at 20 uM. The assay is classed as cell-free. Put shortly:
as §2

Assay [8] concerns the target T2, 17-beta-hydroxysteroid dehydrogenase type 2. Kind of assay: Inhibition of 17beta-HSD2 (unknown origin) expressed in intact HEK293 cells. The assay is classed as cell-based. In short, it runs like this:
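Transfected HEK-293 cells were seeded at 15 000 cells/well 24 h after transfection and assayed 24 h later in charcoal-treated DMEM. Inhibitor was preincubated 20 min at 37 °C, followed by 190 nM unlabeled plus 10 nM radiolabeled estradiol for 20 min. Reactions stopped with excess estradiol/estrone. Steroids separated by TLC and measured by scintillation counting.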

The target in assay [9] is T7, 17-beta-hydroxysteroid dehydrogenase type 3 (Homo sapiens, UniProt P37058).
T7 sequence (P37058 whole entry): T4 sequence (whole entry)
The assay can be described thus: Inhibition of 17beta-HSD3 (unknown origin) expressed in intact HEK293 cells. The assay is classed as cell-based. In short, it runs like this: as §3

The term IC50 denotes the concentration that gives 50% inhibition. Lower therefore signals inhibition by little substance. Consider `COc1ccc(S(=O)(=O)Nc2ccc(O)c3c2CCCC3)cc1`, for which the Activity in assay [1], in assay [4] and in assay [5] was more than 70% in each case. The half-inhibitory concentration (IC50) in assay [2] was 9.6 µM; in assay [3] it was 8.1 µM.

Regarding `COc1cc(C)c(S(=O)(=O)Nc2cccc(O)c2)cc1C`, the Activity in assay [6] is more than 70%; in assay [1] it was more than 70%; in [4], more than 70%; in assay [7], 15%; in [5], more than 70%. Moreover, inhibition in [2] was half-maximal at 6.9 µM (IC50).

`O=S(=O)(Nc1ccc(F)c(Cl)c1)c1ccc(F)cc1`: in assay [7], the Activity came to 45%.

As for `O=S(=O)(Nc1ccccc1CO)c1ccc(Cl)cc1`, in assay [7], the Activity was more than 70%.

As for `Cc1ccc(C)c(S(=O)(=O)Nc2ccc(O)cc2)c1`, the Activity in assay [7] came to 39%.

For the molecule `O=C(CSc1nccc(O)n1)Nc1cccc2nsnc12`, the Activity in [6] is more than 70%; in assay [1] it was more than 70%; in [4] it was more than 70%; in assay [7], 8%; in [5], more than 70%. Moreover, the IC50 in assay [2] stood at 1.5 µM; in assay [8], 1.1 µM.

Regarding `COc1ccc(/C=N/NC(=O)COc2c(Br)cc(C)cc2Br)c(OC)c1`, the Activity in assay [7] was determined as 38%.

Consider `O=S(=O)(Nc1cccc(Cl)c1)c1ccc(F)cc1`, for which the Activity in assay [7] is more than 70%.

For `Cc1cc(S(=O)(=O)Nc2cc(Cl)ccc2O)ccc1F`, the Activity in assay [7] was found to be 44%.

Consider `CC(=O)Nc1ccccc1OS(=O)(=O)c1ccc(C)c(C)c1`, for which the Activity in assay [7] is more than 70%.

`COc1ccc(S(=O)(=O)Nc2cccc(O)c2)c2c1CCCC2`: the Activity in [1] was more than 70%; in assay [4] it was more than 70%; in assay [5], 53%. Also, the concentration for half-maximal inhibition (IC50) in assay [2] stood at 15 µM; in [3], 13 µM.

Consider `Cc1cc(C)c(S(=O)(=O)Nc2ccc(O)cc2)c(C)c1`, for which the Activity in assay [7] turned out to be 33%.

`O=C(CSc1ncccn1)Nc1cccc2nsnc12`: the Activity in assay [7] is more than 70%.

As to `Clc1ccc(Cl)c(-c2ccc(CNc3nn[nH]n3)o2)c1`, the Activity in [6] was more than 70%; in assay [1] it was more than 70%; in [4] it was more than 70%; in assay [7] it was 29%; in assay [5] it was more than 70%. Also, the 50% inhibitory concentration (IC50) in assay [2] amounted to 33 µM.

With `C/C(=N\NC(=O)COc1ccc(C)cc1Br)c1ccc(O)cc1O`, the Activity in [7] was more than 70%.

As to `COc1ccccc1OS(=O)(=O)c1ccc(NC(C)=O)cc1`, in assay [7], the Activity is more than 70%.

With `O=S(=O)(Nc1ccc(O)cc1)c1ccc(Cl)cc1`, the Activity in assay [7] came to 55%.

Turning to `O=S(=O)(Nc1ccccc1F)c1ccc(Br)cc1`, the Activity in assay [7] is more than 70%.

Consider `Cc1ccc(NS(=O)(=O)c2cccc(C(F)(F)F)c2)cc1O`, for which the Activity in [6] was more than 70%; in assay [1], more than 70%; in [4], more than 70%; in [7], 25%; in assay [5], more than 70%. Further, the half-maximal inhibitory concentration (IC50) in assay [2] was found to be 7.1 µM.

As for `Cc1ccc(Cl)cc1NS(=O)(=O)c1ccc(F)cc1`, in [7], the Activity is more than 70%.

Consider `Cc1ccc(NS(=O)(=O)c2ccc(Cl)cc2)cc1O`, for which the Activity in assay [7] was 45%.

Regarding `Cc1cc(Br)c(OCC(=O)N/N=C/c2c(C)cc(O)cc2O)c(Br)c1`, in [7], the Activity turned out to be 64%.

For `COc1ccc(S(=O)(=O)Nc2ccc(C)c(O)c2)cc1`, the Activity in assay [7] was 47%.

For the molecule `COc1cc(C)c(S(=O)(=O)Nc2ccc(C(=O)O)cc2)cc1C`, the Activity in [7] was more than 70%.

For `COc1cc(C)c(S(=O)(=O)Nc2ccc(Cl)cc2)cc1C`, the Activity in [7] is more than 70%.

As for `CC(=O)Nc1ccccc1NS(=O)(=O)c1c(C)c(C)cc(C)c1C`, in [7], the Activity was more than 70%.

Turning to `Cc1cc(C)c(S(=O)(=O)Nc2cccc(O)c2)cc1C`, the Activity is more than 70% in [6], more than 70% in [1], 43% in assay [4] and more than 70% in assay [5]. In [2], this molecule gave an IC50 of 3.3 µM.

In the case of `COc1ccc(NS(=O)(=O)c2cc(C)ccc2C)cc1`, the Activity in assay [7] was more than 70%.

Take `CCc1ccc(CC)c(S(=O)(=O)Nc2cc(OC)ccc2OC)c1`: in [7], the Activity is more than 70%.

For the molecule `O=S(=O)(Nc1ccc(O)c(Cl)c1)c1ccc(F)cc1`, the Activity is more than 70% in [6], more than 70% in [1], 9% in assay [7] and more than 70% in assay [5]. In addition, the IC50 in assay [2] was found to be 3 µM; in [8] it was 10 µM; in [9] it was 3.9 µM.

On to `O=S(=O)(Nc1cccc(O)c1)c1ccc(Br)cc1`, for which the Activity in assay [6], in assay [1], in [4] and in [5] was more than 70% throughout. In addition, half-maximal inhibition in [2] (IC50) was put at 4.9 µM.

Take `CC(O)c1ccccc1NS(=O)(=O)c1ccc(F)cc1` (stereo unspecified): the Activity in assay [7] was more than 70%.

Consider `Cc1ccc(NS(=O)(=O)c2cccc(Br)c2)cc1O`, for which the Activity in assay [6] was more than 70%; in assay [1] it was more than 70%; in assay [4] it was more than 70%; in assay [5], 58%. The molecule further returned an IC50 in assay [2] of 6.3 µM.

Turning to `CC(=O)Nc1ccc(S(=O)(=O)Oc2ccc3c(c2)NCCC3)cc1`, in [7], the Activity is more than 70%.

On to `Cc1cc(C)c(OCC(=O)N/N=C/c2ccc(O)cc2O)c(Br)c1`, for which the Activity in [6] is 69%; in assay [1], 61%; in assay [7] it was 9%; in assay [5] it was 52%. Besides, the values for the IC50 in assay [2], in assay [8] and in assay [9] were 4.1 µM, 23 µM and 1.6 µM, respectively.

In the case of `CCC(=O)c1ccc(OS(=O)(=O)c2ccc(NC(C)=O)cc2)cc1`, the Activity in [7] turned out to be 67%.

`COc1ccccc1OS(=O)(=O)c1ccc(C(C)(C)C)cc1`: in assay [7], the Activity is 51%.

In the case of `COc1ccc(NS(=O)(=O)c2ccc(Cl)cc2)cc1`, in assay [7], the Activity was more than 70%.
